Test results from ChEMBL document CHEMBL1155241, “Investigation of N-aryl-3-alkylidenepyrrolinones as potential Niemann-Pick type C disease therapeutics” (2009).
Activity calls are given as the source filed them. No cut-off for these calls is given here.

Assays:
[1] = Inhibition of LDL endocytosis in wild type chinese hamster 25RA cells assessed as ratio of DiI-labeled LDL level in treated to untreated control at 10 uM after 35 mins by fluorimetry; assay type: functional, Cricetulus griseus
Method in brief: (§1)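 CT60 or 25RA cells incubated with compound together with DiI-labeled LDL, either 35 min (short) or 18 h (long). Uptake quantified as DiI fluorescence intensity per cell area and normalized to the mean of solvent (DMSO)-treated samples.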

[2] = Inhibition of LDL endocytosis in NPC1 deficient chinese hamster CT60 cells assessed as ratio of DiI-labeled LDL level in treated to untreated control at 10 uM after 18 hrs by fluorimetry; assay type: functional, Cricetulus griseus; method in brief: as §1
[3] = target: T1, Sterol O-acyltransferase 1 (Cricetulus griseus) (UniProt Q60457); experiment: Increase in ACAT-induced cholesterol esterification in NPC1 deficient chinese hamster CT60 cells assessed as ratio of [14C]oleic acid incorporation in treated to untreated control at 10 uM; assay type: cell-based
T1 sequence (whole entry): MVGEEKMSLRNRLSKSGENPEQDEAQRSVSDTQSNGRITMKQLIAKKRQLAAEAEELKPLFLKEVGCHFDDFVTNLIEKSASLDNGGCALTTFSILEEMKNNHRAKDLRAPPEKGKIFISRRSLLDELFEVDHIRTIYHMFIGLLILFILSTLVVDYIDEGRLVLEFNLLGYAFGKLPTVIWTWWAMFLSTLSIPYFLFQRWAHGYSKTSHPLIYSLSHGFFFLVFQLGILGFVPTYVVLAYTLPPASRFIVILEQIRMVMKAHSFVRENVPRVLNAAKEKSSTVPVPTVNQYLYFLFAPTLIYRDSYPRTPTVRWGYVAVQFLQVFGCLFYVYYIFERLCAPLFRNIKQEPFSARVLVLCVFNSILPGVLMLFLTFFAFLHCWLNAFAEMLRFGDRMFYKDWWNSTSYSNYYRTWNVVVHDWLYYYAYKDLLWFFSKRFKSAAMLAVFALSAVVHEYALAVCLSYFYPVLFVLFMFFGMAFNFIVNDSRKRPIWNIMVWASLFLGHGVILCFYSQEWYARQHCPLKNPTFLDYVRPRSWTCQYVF
Method in brief: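 CT60 cells treated 18 h at 10 µM. ACAT esterification measured as incorporation of [14C]-oleic acid into cholesteryl-[14C]-oleate, normalized to cellular protein. Expressed relative to solvent-treated controls.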

[4] = Effect on cholesterol esters content in NPC1 deficient chinese hamster CT60 cells assessed as ratio of cholesteryl esters level in treated to untreated control at 10 uM by gas chromatography; assay type: functional, Cricetulus griseus
Method in brief: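 CT60 cells exposed to 10 µM for 18 h alongside solvent (DMSO) controls. Total cellular cholesteryl ester measured by GC and expressed per µg cell protein. Reported relative to solvent-treated cells.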

[5] = tested on: CT60; experiment: Increase in cholesterol efflux in NPC1 deficient chinese hamster CT60 cells at 10 uM after 18 hrs by [3H]cholesterol incorporation assay; assay type: functional, cell-based; conditions: Cricetulus griseus
Method in brief: (§2)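 Cells labeled 24 h with 1 µCi/ml [3H]-cholesterol, then incubated 18 h with 10 µM compound. Efflux went to serum acceptors. Efflux is supernatant radioactivity divided by supernatant plus cell-monolayer radioactivity, compared with solvent-treated control cells.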

[6] = organism: Cricetulus griseus; experiment: Increase in cholesterol efflux in wild type chinese hamster 25RA cells with SCAP gene gain of function mutation at 10 uM after 18 hrs by [3H]cholesterol incorporation assay; assay type: functional; method in brief: as §2
[7] = organism: Cricetulus griseus; experiment: Increase in cholesterol efflux in chinese hamster TRVb1 cells expressing human transferrin receptor at 10 uM after 18 hrs by [3H]cholesterol incorporation assay; assay type: functional; method in brief: as §2
[8] = Reduction in cholesterol level in lysosomal storage organelles of NPC1 deficient chinese hamster CT43 cells at 10 uM by LSO compartment ratio assay; assay type: functional, Cricetulus griseus; design: scale not given: the % may be the effect or the level left
[9] = Reduction in cholesterol level in lysosomal storage organelles of NPC1 deficient chinese hamster CT60 cells at 10 uM by LSO compartment ratio assay; assay type: functional, Cricetulus griseus; design: scale not given: the % may be the effect or the level left
[10] = Inhibition of LDL endocytosis in NPC1 deficient chinese hamster CT60 cells assessed as ratio of DiI-labeled LDL level in treated to untreated control at 10 uM after 35 mins by fluorimetry; assay type: functional, Cricetulus griseus; method in brief: as §1
[11] = Inhibition of LDL endocytosis in NPC1 deficient chinese hamster cells assessed as ratio of DiI-labeled LDL level in treated to untreated control at 10 uM after 18 hrs by fluorimetry

Compound: O=C(O)c1ccc(N2C(=O)/C(=C\c3ccc(-c4ccc(Br)cc4)o3)C=C2c2ccccc2)cc1
- Ratio [1]: 1.16
- Ratio [2]: 0.59
- Ratio [3]: 1.49
- Ratio [4]: 1.05
- Activity [5]: Active
- Activity [6]: Active
- Activity [7]: Active
- Activity [8]: 80%
- Activity [9]: 30%
- Ratio [10]: 0.93
- Ratio [11]: 0.67
